Measurements as given in paper PMC5628144 (Phytotherapy research : PTR, 2017).
Several values for one entry are separate records, joined by “and”; a condition that tells them apart may be missing. Equal values may be shown once.

Key:
[1] = system: MDA-MB-231 breast cancer cells; experiment: MTT cell proliferation assay, HGF-induced, MDA-MB-231; type: cell-based, human; conditions: 48 h
Outline: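 MDA-MB-231 cells were seeded at 1×10⁴/well (6 wells/group) in RPMI-1640 with 10% FBS overnight. They were PBS-washed and treated for 48 h at 37°C in serum-free RPMI with 40 ng/mL HGF and 10 or 40 µM test compound, or DMSO vehicle. MTT 1 mg mL⁻¹ for 4 h, DMSO solubilisation, A570. Cell number came from a standard curve, and % survival was taken relative to DMSO wells.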

c-Met kinase = c-Met kinase (Homo sapiens, UniProt P08581); experiment: Cell-free Z'-LYTE kinase assay, c-Met phosphorylation inhibition; type: biochemical; conditions: for IC50: read-out: c-Met phosphorylation inhibitory IC50, various doses; for % c-Met Inhibition using Cell-Free assay (5 µM dose): single 5 µM dose
Outline: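 Purified c-Met kinase domain, pre-phosphorylated in vitro, in a Z'-LYTE Tyr6 peptide kit. Reactions held kinase buffer, 200 µM ATP, 4 µM Tyr6 peptide, 2500 ng mL⁻¹ c-Met and test compound, run 1 h at rt. Protease development solution then added for 1 h. Read-out was the 445/520 nm fluorescence ratio. Screen at 5 µM, then various doses, N=3/dose. IC50 from non-linear regression.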

MDA-MB-231 cells = experiment: Wound-healing scratch assay; type: cell-based, human; conditions: read-out: IC50, HGF-induced cell migration; WHA, MDA-MB-231, 24 h, 40 ng/mL HGF
Outline: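 Scratch wounds were made with a pipette tip in overnight confluent MDA-MB-231 monolayers, then rinsed with PBS and RPMI. Test compound at various doses in serum-free medium with 40 ng/mL HGF, in triplicate, for 24 h. Cells were fixed and Giemsa-stained, and wound width measured at 0 and 24 h. % migration calculated against DMSO-treated wells, with IC50 by non-linear regression. Oleocanthal 10 µM was the positive control.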

[2] = system: BT-474 breast cancer cells; experiment: MTT cell proliferation assay, HGF-induced, BT-474; type: cell-based, human; conditions: BT-474, various doses
Outline: (§1)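 MDA-MB-468, MCF-7 or BT-474 cells were seeded at 1×10⁴/well (6 wells/group) in RPMI-1640 with 10% FBS and left overnight at 37°C, 5% CO₂. After a PBS wash they got serum-free RPMI with 40 ng/mL HGF plus test compound at various doses, or DMSO (≤0.1%), for 48 h. MTT (1 mg mL⁻¹) for 4 h, formazan dissolved in DMSO, A570. IC50 by non-linear regression.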

[3] = system: MCF-7 breast cancer cells; experiment: MTT cell proliferation assay, HGF-induced, MCF-7; type: cell-based, human; conditions: MCF-7, various doses
Outline: as §1

[4] = system: MDA-MB-468 breast cancer cells; experiment: MTT cell proliferation assay, HGF-induced, MDA-MB-468; type: cell-based, human; conditions: MDA-MB-468, various doses
Outline: as §1

Sequence of c-Met kinase (P08581 1078-1345 limits assumed): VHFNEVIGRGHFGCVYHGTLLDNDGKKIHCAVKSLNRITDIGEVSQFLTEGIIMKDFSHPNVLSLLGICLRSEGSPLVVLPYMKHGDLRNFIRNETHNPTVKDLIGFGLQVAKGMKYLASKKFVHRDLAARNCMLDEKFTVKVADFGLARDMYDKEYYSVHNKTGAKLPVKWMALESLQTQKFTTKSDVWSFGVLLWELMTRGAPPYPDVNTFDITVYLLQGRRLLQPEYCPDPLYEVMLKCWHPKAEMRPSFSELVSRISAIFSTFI

% c-Met Inhibition using Cell-Free assay (5 µM dose) (c-Met kinase) [%]	Molecule	% Survival Inhibition ([1]; 10 µM)	% Survival Inhibition ([1]; 40 µM)	IC50 (c-Met kinase) [µM]	IC50 (MDA-MB-231 cells) [µM]	HGF-induced proliferation [2]	HGF-induced proliferation [3]	HGF-induced proliferation [4]
0	premnoside B [Compound 6]	10%	13%					
10.9	6-O-α-L-(3″-O-trans-p-coumaroyl-4″-O-trans-caffeoyl)-rhamnopyrano-sylcatalpol [Compound 3]	27%	30%					
0	premnoside C [Compound 7]	13%	18%					
0	premnoside E [Compound 4]		7%					
0	premnoside G [Compound 5]		20%					
	C[C@@H]1O[C@@H](OC(=O)/C=C/c2ccc(O)cc2)[C@H](OC(=O)/C=C/c2ccc(O)c(O)c2)[C@H](O)[C@H]1O (relative stereo) [Compound 9, 1-O-trans-p-coumaroyl-2-O-trans-caffeoyl-α-L-rhamnopyranose]	50% and 51.3%	80% and 79.3%	2.5	0.98	dose-dependent suppression	dose-dependent suppression	dose-dependent suppression

Molecule	% c-Met Inhibition using Cell-Free assay (5 µM dose) (c-Met kinase) [%]	% Survival Inhibition ([1]; 10 µM)	% Survival Inhibition ([1]; 40 µM)	IC50 (c-Met kinase) [µM]	IC50 (MDA-MB-231 cells) [µM]	HGF-induced proliferation [2]	HGF-induced proliferation [3]	HGF-induced proliferation [4]
C[C@@H]1O[C@@H](OC(=O)/C=C/c2ccc(O)cc2)[C@H](O)[C@H](OC(=O)/C=C/c2ccc(O)c(O)c2)[C@H]1O (relative stereo) [Compound 10, 1-O-trans-p-coumaroyl-3-O-trans-caffeoyl-α-L-rhamnopyranose]	38.8	28% and 28.2%	49% and 49.2%	12.7	8.1			
COc1ccc(/C=C/C(=O)O[C@@H]2[C@@H](O)[C@@H](O)[C@H](O[C@H]3[C@@H]4C=CO[C@@H](O[C@@H]5O[C@H](CO)[C@@H](O)[C@H](O)[C@H]5O)[C@@H]4[C@@]4(CO)O[C@@H]34)O[C@H]2C)cc1 [Compound 8, 6-O-α-L-(4”-O-p-methoxycinnamoyl) rhamnopyranosylcatalpol]	56.7	32%	61% and 61.3%	6.9	13.5			
COc1ccc(C=CC(=O)OC2C(C)OC(OC3C4C=COC(OC5OC(CO)C(O)C(O)C5O)C4C4(CO)OC34)C(O)C2OC(=O)C=Cc2ccc(OC)cc2)cc1 [Compound 2, 6-O-α-L-(3″,4″-di-O-trans-p-methoxycinnamoyl)-rhamnopyranosylcatalpol]	0		17%					
C[C@@H]1O[C@@H](O[C@H]2[C@@H]3C=CO[C@@H](O[C@@H]4O[C@H](CO)[C@@H](O)[C@H](O)[C@H]4O)[C@@H]3[C@@]3(CO)O[C@@H]23)[C@H](O)[C@H](OC(=O)/C=C/c2ccc(O)cc2)[C@H]1OC(=O)/C=C/c1ccc(O)cc1 (relative stereo) [Compound 1, 6-O-α-L-(3″,4″-di-O-trans-p-coumaroyl) rhamnopyranosylcatalpol]	0		26%					
